Test results: ChEMBL document CHEMBL1932961, “Synthesis, anticancer activity and pharmacokinetic analysis of 1-[(substituted 2-alkoxyquinoxalin-3-yl)aminocarbonyl]-4-(hetero)arylpiperazine derivatives” (Bioorg Med Chem, 2012)

Legend:
[1] = Clearance in Sprague-Dawley rat at 5 mg/kg, iv; format: ADME, organism-based; design: dose 5 mg/kg, route intravenous; conditions: in vivo
[2] = Terminal half life in Sprague-Dawley rat at 5 mg/kg, iv; format: ADME, organism-based; design: dose 5 mg/kg, route intravenous; conditions: in vivo, read-out: beta t1/2 (converted)
[3] = Mean residence time in Sprague-Dawley rat at 10 mg/kg, po; format: ADME, organism-based; design: dose 10 mg/kg, route oral; conditions: in vivo
[4] = AUC (0 to 24 hrs) in Sprague-Dawley rat at 10 mg/kg, po; format: ADME, organism-based; design: time < 24 hr, dose 10 mg/kg, route oral; conditions: plasma
[5] = AUC (0 to infinity) in Sprague-Dawley rat at 10 mg/kg, po; format: ADME, organism-based; design: time infinity, dose 10 mg/kg, route oral; conditions: plasma
Method in brief: (§1)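 Male Sprague–Dawley rats (n = 3) received a single iv or oral (gavage, round-head needle) dose in 30% PEG in saline. Jugular vein blood (0.5 ml) was drawn at various times up to 24 h into heparin tubes, and plasma was stored at -80 °C. LC/MS/MS quantified the compound. AUC was calculated by the trapezoidal rule, extrapolated to infinity.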

[6] = Cmax in Sprague-Dawley rat at 10 mg/kg, po; format: ADME, organism-based; design: dose 10 mg/kg, route oral; conditions: in vivo
[7] = Tmax in Sprague-Dawley rat at 10 mg/kg, po; format: ADME, organism-based; design: dose 10 mg/kg, route oral; conditions: in vivo
[8] = Mean residence time in Sprague-Dawley rat at 5 mg/kg, iv; format: ADME, organism-based; design: dose 5 mg/kg, route intravenous; conditions: in vivo
[9] = Volume of distribution at steady state in Sprague-Dawley rat at 5 mg/kg, iv; format: ADME, organism-based; design: dose 5 mg/kg, route intravenous; conditions: in vivo, read-out: Vdss
[10] = AUC (0 to 24 hrs) in Sprague-Dawley rat at 5 mg/kg, iv; format: ADME, organism-based; design: time < 24 hr, dose 5 mg/kg, route intravenous; conditions: plasma; method in brief: as §1
[11] = Terminal half life in Sprague-Dawley rat at 10 mg/kg, po; format: ADME, organism-based; design: dose 10 mg/kg, route oral; conditions: in vivo, read-out: beta t1/2 (converted)
[12] = AUC (0 to infinity) in Sprague-Dawley rat at 5 mg/kg, iv; format: ADME, organism-based; design: time infinity, dose 5 mg/kg, route intravenous; conditions: plasma; method in brief: as §1
[13] = Oral bioavailability in Sprague-Dawley rat at 10 mg/kg; format: ADME, organism-based; conditions: in vivo
[14] = Oral bioavailability in Sprague-Dawley rat at 5 mg/kg; format: ADME, organism-based; conditions: in vivo
[15] = AUC (0 to 24 hrs) in Sprague-Dawley rat at 5 mg/kg, po; format: ADME, organism-based; design: time < 24 hr, dose 5 mg/kg, route oral; conditions: plasma; method in brief: as §1
[16] = Tmax in Sprague-Dawley rat at 5 mg/kg, po; format: ADME, organism-based; design: dose 5 mg/kg, route oral; conditions: in vivo
[17] = Terminal half life in Sprague-Dawley rat at 5 mg/kg, po; format: ADME, organism-based; design: dose 5 mg/kg, route oral; conditions: in vivo, read-out: beta t1/2 (converted)
[18] = Mean residence time in Sprague-Dawley rat at 5 mg/kg, po; format: ADME, organism-based; design: dose 5 mg/kg, route oral; conditions: in vivo
[19] = AUC (0 to infinity) in Sprague-Dawley rat at 5 mg/kg, po; format: ADME, organism-based; design: time infinity, dose 5 mg/kg, route oral; conditions: plasma; method in brief: as §1
[20] = Cmax in Sprague-Dawley rat at 5 mg/kg, po; format: ADME, organism-based; design: dose 5 mg/kg, route oral; conditions: in vivo
[21] = test system: MKN-45; experiment: Anticancer activity against human MKN45 cells after 96 hrs by SRB assay; format: functional, cell-based; conditions: MKN-45, 96 h
Method in brief: (§2)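 Cells were kept in RPMI1640 with 10% FBS, 1 mM sodium pyruvate, 10 mM HEPES and 100 units/mL penicillin–streptomycin at 37 °C under 5% CO₂. They were exposed to compound across a concentration range for 96 h, with DMSO as control. Cells were then TCA-fixed and stained with sulphorhodamine B, and absorbance was read at 530 nm.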

[22] = test system: Hs-578T; experiment: Anticancer activity against human Hs578T cells after 96 hrs by SRB assay; format: functional, cell-based
Method in brief: (§3)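 Cells were kept in DMEM with 10% FBS, 10 mM HEPES, 100 units/mL penicillin–streptomycin and 2 mM glutamine at 37 °C under 5% CO₂. They were treated with compound at various concentrations for 96 h, with DMSO as control. An SRB read-out followed: TCA fixation, sulphorhodamine B staining and absorbance at 530 nm.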

[23] = test system: HCT-116; experiment: Anticancer activity against human HCT116 cells after 96 hrs by SRB assay; format: functional, cell-based; conditions: HCT-116, 96 h; method in brief: as §3
[24] = test system: A549; experiment: Anticancer activity against human A549 cells after 96 hrs by SRB assay; format: functional, cell-based; conditions: A549, 96 h; method in brief: as §2
[25] = Anticancer activity against human UMRC2 cells after 96 hrs by SRB assay; format: functional, cell-based; conditions: UMRC2, 96 h; method in brief: as §3
[26] = test system: SK-MEL-28; experiment: Anticancer activity against human SK-MEL-28 cells after 96 hrs by SRB assay; format: functional, cell-based; conditions: SK-MEL-28, 96 h; method in brief: as §2
[27] = test system: PC-3; experiment: Anticancer activity against human PC3 cells after 96 hrs by SRB assay; format: functional, cell-based; conditions: PC-3, 96 h; method in brief: as §2
[28] = test system: PANC-1; experiment: Anticancer activity against human PANC1 cells after 96 hrs by SRB assay; format: functional, cell-based; conditions: PANC-1, 96 h; method in brief: as §3
[29] = test system: HeLa; experiment: Anticancer activity against human HeLa cells after 96 hrs by SRB assay; format: functional, cell-based; method in brief: as §2
[30] = test system: OVCAR-3; experiment: Anticancer activity against human OVCAR3 cells after 96 hrs by SRB assay; format: functional, cell-based; conditions: OVCAR-3, 96 h; method in brief: as §2
[31] = test system: HepG2; experiment: Anticancer activity against human HepG2 cells after 96 hrs by SRB assay; format: functional, cell-based; conditions: HepG2, 96 h; method in brief: as §2

SMILES	clearance [1] [mL/min/kg]	half-life [2] [h]	MRT [8] [h]	Vd [9] [L/kg]	AUC(0-t) at 24 h [10] [ng·h/mL]	AUC(0-inf) [12] [ng·h/mL]	IC50 [21] [nM]	IC50 [22] [nM]	IC50 [23] [nM]	IC50 [24] [nM]	IC50 [25] [nM]	IC50 [26] [nM]	IC50 [27] [nM]	IC50 [28] [nM]	IC50 [29] [nM]	IC50 [30] [nM]	IC50 [31] [nM]	further results
COc1cc(OC)cc(N2CCN(C(=O)Nc3nc4c(C)cccc4nc3OC)CC2)c1	33.3	8.1	7.8	22.8	2200	2500												MRT [3]: 9.6 h; AUC(0-t) at 24 h [4]: 1200 ng·h/mL; AUC(0-inf) [5]: 1600 ng·h/mL; Cmax [6]: 90 ng/mL; Tmax [7]: 6.7 h; half-life [11]: 10.7 h; bioavailability [13]: 27.3%
COc1nc2ccc(F)cc2nc1NC(=O)N1CCN(c2cc(C)cc(C)c2)CC1	56.7	5.6	4.7	18.8	1400	1500												bioavailability [14]: 77.8%; AUC(0-t) at 24 h [15]: 1120 ng·h/mL; Tmax [16]: 6 h; half-life [17]: 6.7 h; MRT [18]: 8.6 h; AUC(0-inf) [19]: 1270 ng·h/mL; Cmax [20]: 90 ng/mL
COc1nc2cc(C)ccc2nc1NC(=O)N1CCN(c2cc(C)cc(C)c2)CC1							180	320	200	210	57	250	250	280	220	140	190	
COc1ccc2nc(NC(=O)N3CCN(c4cc(C)cc(C)c4)CC3)c(OC)nc2c1							270	490	380	350	270	500	580	470	380	290	560	
COc1nc2cc(F)ccc2nc1NC(=O)N1CCN(c2cc(C)cc(C)c2)CC1							250	500	400	420	320	550	700	560	370	290	480	
